T1: rGBA (Homo sapiens, UniProt P04062, R534H)
T1 sequence (P04062 40-536 R534H): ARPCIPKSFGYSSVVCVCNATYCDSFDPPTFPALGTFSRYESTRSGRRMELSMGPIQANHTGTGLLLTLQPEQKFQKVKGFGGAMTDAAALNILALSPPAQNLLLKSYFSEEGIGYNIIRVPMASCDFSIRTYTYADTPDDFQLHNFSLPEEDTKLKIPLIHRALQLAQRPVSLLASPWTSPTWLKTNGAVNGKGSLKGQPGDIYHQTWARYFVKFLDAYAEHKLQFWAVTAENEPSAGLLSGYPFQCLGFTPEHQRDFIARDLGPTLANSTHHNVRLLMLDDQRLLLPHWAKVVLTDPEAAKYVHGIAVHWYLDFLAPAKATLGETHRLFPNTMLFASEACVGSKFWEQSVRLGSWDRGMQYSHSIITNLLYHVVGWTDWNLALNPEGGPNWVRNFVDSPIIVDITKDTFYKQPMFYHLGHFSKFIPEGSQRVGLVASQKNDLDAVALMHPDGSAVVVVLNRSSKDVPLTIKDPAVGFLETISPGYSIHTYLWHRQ

T2: wild-type GBA (Homo sapiens, UniProt P04062)
T2 sequence (P04062 40-536): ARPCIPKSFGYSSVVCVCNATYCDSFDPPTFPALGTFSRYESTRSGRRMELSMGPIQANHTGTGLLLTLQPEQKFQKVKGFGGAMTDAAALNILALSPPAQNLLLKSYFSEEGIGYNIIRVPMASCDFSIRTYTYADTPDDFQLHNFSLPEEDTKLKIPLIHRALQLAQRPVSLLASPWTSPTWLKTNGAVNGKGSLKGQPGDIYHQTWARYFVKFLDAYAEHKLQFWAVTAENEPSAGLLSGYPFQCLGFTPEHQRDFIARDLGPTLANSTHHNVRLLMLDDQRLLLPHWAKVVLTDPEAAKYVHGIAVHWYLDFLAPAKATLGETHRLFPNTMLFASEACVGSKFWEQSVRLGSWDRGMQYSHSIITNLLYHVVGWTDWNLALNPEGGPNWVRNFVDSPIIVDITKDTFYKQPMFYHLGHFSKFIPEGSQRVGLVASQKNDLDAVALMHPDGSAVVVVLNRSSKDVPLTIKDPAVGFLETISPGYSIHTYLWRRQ


Key:
GBA = conditions: neutral pH; cited from earlier work
GBA L444P mutant = conditions: mice, oral administration; cited from earlier work
rGBA [1] = molecular target: T1, rGBA; experiment: Thermal stability of rGBA by tryptophan fluorescence decay; assay type: binding
wild-type and N370S GBA = experiment: In situ treatment of fibroblasts with IFG 1 or fluoro 3 for 12 days; assay type: cell-based, human; conditions: wild-type and homozygous N370S GBA fibroblasts
rGBA [2] = molecular target: T1, rGBA; experiment: Limited proteolysis of rGBA with trypsin; conditions: for rGBA remaining intact after tryptic digestion: 90 min of incubation with trypsin
wild-type GBA = molecular target: T2, wild-type GBA; experiment: In situ stabilization of GBA in wild-type fibroblasts; assay type: cell-based; conditions: wild-type cells, 100 nM ABP 5 or 100 μM leupeptin, up to 12 days
Method in brief: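 Confluent wild-type skin fibroblasts were cultured 0–12 days with 100 nM red β-epoxide probe, 100 μM leupeptin, or both, with medium refreshed […]. Lysates were made in pH 6.5 phosphate/Triton with protease inhibitors. Without in situ probe, 10 μg protein was labeled 1 h at 37 °C with 100 nM green probe at pH 5.2. Analysis was SDS-PAGE fluorescence, Coomassie staining and anti-GBA (8E4) western blot, then densitometry.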

[3] = Time-dependent decay of rGBA activity at 37 °C; assay type: physicochemical
[4] = Thermal unfolding of free rGBA by circular dichroism; assay type: physicochemical; conditions: circular dichroism 222 nm
rGBA [5] = molecular target: T1, rGBA; experiment: Tryptophan emission fluorescence spectra of rGBA; conditions: λEX 295 nm, pH 7.4, free or in complex with inhibitor

Row | increase of Tm of rGBA (rGBA [1]; pH 5.2, saturating inhibitor concentration) | rGBA remaining intact after tryptic digestion (rGBA [2]) [%] | stabilization of GBA (wild-type GBA) | maximum emission of rGBA tryptophan fluorescence (rGBA [5]) [nm] | Molecule | increase in thermal stability of GBA (GBA) [°C] | increase of GBA L444P mutant activity (GBA L444P mutant) | concentration at which stabilizing effect became evident (wild-type and N370S GBA) | concentration of maximal stabilizing effect (wild-type and N370S GBA; highest concentration tested) [µM] | activity of rGBA over time ([3]; pH 5.2, 37 °C) | half-life of rGBA activity ([3]; pH 7.4, 37 °C, residual activity measured at pH 5.2) [min] | Tm of rGBA (rGBA [1]; pH 5.2, no inhibitor) [°C] | apparent Tm ([4]; pH 5.2) [°C] | apparent Tm ([4]; pH 7.4) [°C] | sensitivity of rGBA to tryptic digestion over 90 min (rGBA [2]; pH 5.2, trypsin/rGBA 1/10 (w/w)) | rGBA degraded by trypsin within 60 min (rGBA [2]; pH 7.4, trypsin/rGBA 1/10 (w/w))
1 | +5.6 °C | 50 | – | – | OC[C@H]1CNC[C@@H](O)[C@@H]1O [IFG 1, isofagomine] | 8.7 | up to 5 fold | greater than 10 μM | 100 | – | – | – | – | – | – | –
2 | – | – | about 3 fold | – | CC(=O)N[C@@H](CC(C)C)C(=O)N[C@@H](CC(C)C)C(=O)N[C@H](C=O)CCCNC(=N)N [leupeptin] | – | – | – | – | – | – | – | – | – | – | –
3 | – | ~10 | – | 336.5 | rGBA: purified recombinant glucocerebrosidase (imiglucerase) from Genzyme (protein, UniProt P04062 40-536, looked up, variant R495H, imiglucerase) Lysosomal acid …: ARPCIPKSFGYSSVVCVCNATYCDSFDPPTFPALGTFSRYESTRSGRRMELSMGPIQANHTGTGLLLTLQPEQKFQKVKGFGGAMTDAAALNILALSPPAQNLLLKSYFSEEGIGYNIIRVPMASCDFSIRTYTYADTPDDFQLHNFSLPEEDTKLKIPLIHRALQLAQRPVSLLASPWTSPTWLKTNGAVNGKGSLKGQPGDIYHQTWARYFVKFLDAYAEHKLQFWAVTAENEPSAGLLSGYPFQCLGFTPEHQRDFIARDLGPTLANSTHHNVRLLMLDDQRLLLPHWAKVVLTDPEAAKYVHGIAVHWYLDFLAPAKATLGETHRLFPNTMLFASEACVGSKFWEQSVRLGSWDRGMQYSHSIITNLLYHVVGWTDWNLALNPEGGPNWVRNFVDSPIIVDITKDTFYKQPMFYHLGHFSKFIPEGSQRVGLVASQKNDLDAVALMHPDGSAVVVVLNRSSKDVPLTIKDPAVGFLETISPGYSIHTYLWHRQ | – | – | – | – | preserved | 30 | 55.2 | 61 | 57 | shows resistance to tryptic digestion | about 40%
